In ChEMBL document CHEMBL1158096, “Cytotoxic triterpenoids from the leaves of Microtropis fokienensis” (J Nat Prod, 2006):
In brackets after ≈: the same amount, converted by molar mass. Activity calls are given as the source filed them. The rule behind the calls is not given here.

How the values were obtained:
[1] = system: A549; assay: Cytotoxicity against human A549 cells after 3 days by MTT method; type: functional, cell-based
Outline: (§1)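 Freshly trypsinized cells seeded at 5000-10 000 per well; compounds added from DMSO stocks. After 3 days in culture, attached cells incubated with MTT ([…], 1 h), solubilized in DMSO, absorbance read at 550 nm. IC50 = concentration reducing cell growth by 50%. Mean of two to three separate experiments, each in triplicate.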

[2] = system: HepG2; assay: (§2) Cytotoxicity against human Hep G2 cells after 3 days by MTT method; type: functional, cell-based; outline: as §1
[3] = system: MDA-MB-231; assay: Cytotoxicity against human MDA-MB-231 cells after 3 days by MTT method; type: functional, cell-based; outline: as §1
[4] = system: MCF7; assay: Cytotoxicity against human MCF7 cells after 3 days by MTT method; type: functional, cell-based; outline: as §1
[5] = system: Hep 3B2; assay: (§3) Cytotoxicity against human Hep3B cells after 3 days by MTT method; type: functional, cell-based; outline: as §1
[6] = as §2; type: functional, cell-based; conditions: HepG2, 72 h; outline: as §1
[7] = as §3; type: functional, cell-based, Hep 3B2; conditions: 72 h; outline: as §1

Structure (SMILES) | Activity [1] | Activity [2] | Activity [3] | Activity [4] | Activity [5] | IC50 [6] | IC50 [7]
CC1(C)C(=O)CC[C@]2(C)[C@H]3C=C[C@]45OC[C@@]6(CC[C@](C)(CO)C[C@H]64)CC[C@@]5(C)[C@]3(C)CC[C@@H]12 | inactive | inactive | inactive | inactive | inactive |  | 
Oc1cc(O)c2c(c1)O[C@H](c1ccc(O)c(O)c1)[C@H](O)C2 | inactive | inactive | inactive | inactive | inactive |  | 
C[C@H]1[C@H](C)CC[C@@]23CC[C@]4(C)[C@@](C=C[C@@H]5[C@@]6(C)CC[C@H](O)C(C)(C)[C@@H]6CC[C@]54C)(OC2)[C@H]13 | inactive | inactive | inactive | inactive | inactive |  | 
C=C(CO)[C@@H]1CC[C@]2(CO)CC[C@]3(C)[C@H](CC[C@@H]4[C@@]5(C)CC[C@H](O)C(C)(C)[C@@H]5CC[C@]43C)[C@@H]12 | inactive | inactive | inactive | inactive | inactive |  | 
C[C@H]1[C@H](C)CC[C@@]23CC[C@]4(C)[C@@](C=C[C@@H]5[C@@]6(C)CC[C@H](O)[C@@](C)(CO)[C@@H]6CC[C@]54C)(OC2)[C@H]13 | inactive | inactive | inactive | inactive | inactive |  | 
C[C@H]1[C@H](C)CC[C@@]23CC[C@@]4(C)[C@]5(C)CC[C@@H]6[C@](C)(CC[C@H](O)[C@@]6(C)CO)[C@H]5CC(=O)[C@]4(OC2)[C@H]13 [MICROFOKIENOXANE C] | inactive |  | inactive | inactive |  | 3.8 µg/mL (≈ 8.04 µM) | 4.5 µg/mL (≈ 9.52 µM)
CO[C@@H]1C=C2[C@@H]3[C@@H](C)[C@H](C)CC[C@]3(CO)CC[C@@]2(C)[C@]2(C)CC[C@H]3C(C)(C)[C@@H](O)CC[C@]3(C)[C@@H]12 | inactive |  | inactive | inactive | inactive | 4.6 µg/mL (≈ 9.73 µM) | 
C=C(CO)[C@@H]1CC[C@]2(C)CC[C@]3(C)[C@H](CC[C@@H]4[C@@]5(C)CC[C@H](O)C(C)(C)[C@@H]5CC[C@]43C)[C@@H]12 | inactive | inactive | inactive | inactive | inactive |  | 
C[C@H]1[C@H](C)CC[C@]2(CO)CC[C@]3(C)C(=CC[C@@H]4[C@@]5(C)CC[C@H](O)C(C)(C)[C@@H]5CC[C@]43C)[C@H]12 | inactive | inactive | inactive | inactive | inactive |  | 
C[C@H]1[C@H](C)CC[C@]23CO[C@@]4(C=C[C@@H]5[C@@]6(C)CC[C@H](O)C(C)(C)[C@@H]6CC[C@@]5(C)[C@]4(C)C[C@@H]2O)[C@H]13 | inactive | inactive | inactive | inactive | inactive |  | 
O=c1c(O)c(-c2ccc(O)cc2)oc2cc(O)cc(O)c12 | inactive | inactive | inactive | inactive | inactive |  | 
COC(=O)/C=C/c1ccc(O)cc1 | inactive | inactive | inactive | inactive | inactive |  | 
CO[C@@H]1C=C2[C@@H]3[C@@H](C)[C@H](C)CC[C@]3(C)CC[C@@]2(C)[C@]2(C)CC[C@H]3C(C)(C)[C@@H](O)CC[C@]3(C)[C@@H]12 | inactive | inactive | inactive | inactive | inactive |  | 
CC1(C)CC[C@@]23CC[C@]4(C)[C@@](C=C[C@@H]5[C@@]6(C)CC[C@H](O)C(C)(C)[C@@H]6CC[C@]54C)(OC2)[C@@H]3C1 | inactive | inactive | inactive | inactive | inactive |  | 
